For seven compounds, EC50 and SI results are on record in ChEMBL document CHEMBL1128679, “Molecular similarity from atomic electrostatic multipole comparisons. Application to anti-HIV drugs” (J Med Chem, 1995).

In one test the test system is AIK-T4. As to the kind of experiment: Ability to prevent HIV-1 induced T4 cell killing and HIV-1 replication. The class given is functional, cell-based. The following applies: Homo sapiens.
The nature of test [1]: Similarity index (SI) value of the compound. The class given is functional. The method, boiled down: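 Computed by comparing atomic electrostatic multipoles at the atomic centres of the molecule pair. Molecule B is rotated and translated against the other by quasi-Newton minimization, using numerical first and second derivatives, with the Hessian updated after every move of B. R is replaced by R + 10^-4 to avoid division by zero. The procedure is repeated to obtain E_B.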

Each structure is given as a SMILES string. pEC50: −log10 of the molar value.

For orientation: pEC50 means −log10 of the EC50, conventionally taken in molar units. The low end stands for a high EC50, the high end for a low EC50. On to `Nc1c(S(=O)(=O)O)cc2cc(S(=O)(=O)O)ccc2c1/N=N/c1ccc(/C=C/c2ccc(/N=N/c3c(N)c(S(=O)(=O)O)cc4cc(S(=O)(=O)O)ccc34)cc2S(=O)(=O)O)c(S(=O)(=O)O)c1`, for which, in the test on AIK-T4, the pEC50 was 5.54. The compound further returned an SI in test [1] of 0.31.
`COc1cc(-c2ccc(/N=N/c3ccc4c(S(=O)(=O)O)cc(S(=O)(=O)O)c(N)c4c3O)c(OC)c2)ccc1/N=N/c1ccc2c(S(=O)(=O)O)cc(S(=O)(=O)O)c(N)c2c1O` [CHICAGO SKY BLUE SODIUM] gave a pEC50 in the test on AIK-T4 of 5.32. In test [1], the SI amounted to 0.4.
The compound `O=S(=O)(O)c1cc(/N=N/c2ccc3cccnc3c2O)ccc1/C=C/c1ccc(/N=N/c2ccc3cccnc3c2O)cc1S(=O)(=O)O` gave a negative logarithm of the EC50 (pEC50) in the test on AIK-T4 of 5.19. In test [1], this compound returned an SI of 0.45.
`Nc1cc(N)c(/N=N/c2ccc(/C=C/c3ccc(/N=N/c4c(N)cc(N)cc4C(=O)O)cc3S(=O)(=O)O)c(S(=O)(=O)O)c2)c(C(=O)O)c1`: the pEC50 with AIK-T4 was 4.51. Moreover, the SI in test [1] was determined as 0.69.
Compound `O=S(=O)(O)c1cc(/N=N/c2cc(S(=O)(=O)O)c3cccnc3c2O)ccc1/C=C/c1ccc(/N=N/c2cc(S(=O)(=O)O)c3cccnc3c2O)cc1S(=O)(=O)O` gave a pEC50 with AIK-T4 of 5.89. Also, the SI in test [1] is 0.
Compound `COc1cc(-c2ccc(/N=N/c3ccc4c(S(=O)(=O)O)ccc(S(=O)(=O)O)c4c3N)c(OC)c2)ccc1/N=N/c1ccc2c(S(=O)(=O)O)ccc(S(=O)(=O)O)c2c1N` had a pEC50 in the test with AIK-T4 of 4.86. Besides, the SI in test [1] is 0.5.
`O=C(O)c1cc(O)cc(O)c1/N=N/c1ccc(/C=C/c2ccc(/N=N/c3c(O)cc(O)cc3C(=O)O)cc2S(=O)(=O)O)c(S(=O)(=O)O)c1` had a pEC50 in the test with AIK-T4 of 5.85. The SI in test [1] turned out to be 0.16.
